ChEMBL document CHEMBL4842366, “Design, synthesis and structure-activity relationship studies of 4-indole-2-arylaminopyrimidine derivatives as anti-inflammatory agents for acute lung injury” (Eur J Med Chem, 2021)
Calls of active or inactive are those of the source. The calls are words filed in the database; no cut-off is given here.

Experiments:
[1] = Cytotoxicity against human HBE cells assessed as reduction in cell survival at 10 uM by MTT assay; format: cell-based
How it was run: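 HBE cells were seeded at 1 × 10^4 per well in RPMI-1640 with 10% FBS and exposed to compound at 10 μM. Viability was then read by MTT: MTT solution (5 mg/mL) for 4 h at 37 °C in the dark, formazan dissolved in DMSO, and absorbance read at 490 nm.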

HBE [2] = test: Antiinflammatory activity in human HBE cells assessed as inhibition of LPS-induced IL-6 production at 5 uM pretreated with compound for 30 mins followed by LPS stimulation and measured after 24 hrs by ELISA; format: functional, cell-based; conditions: time 1470.0 min
How it was run: (§1)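 HBE cells were grown in RPMI-1640 with 10% FBS at 37 °C and 5% CO2. Cells were pretreated for 30 min with compound or indomethacin at 5 μM, then stimulated with LPS (100 μg/mL) for 24 h. IL-6 or IL-8 in the medium was measured by ELISA and normalized to total cell protein determined by BCA assay.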

HBE [3] = test: Antiinflammatory activity in human HBE cells assessed as inhibition of LPS-induced IL-8 production at 5 uM pretreated with compound for 30 mins followed by LPS stimulation and measured after 24 hrs by ELISA; format: functional, cell-based; conditions: time 1470.0 min; how it was run: as §1
Mus musculus [4] = test: Antiinflammatory activity against LPS-induced acute lung injury C57BL/6 mouse model assessed as reduction in inflammatory cell infiltration in lungs at 20 mg/kg, ip administered for 3 days and on day 4 treated 1 hr before LPS stimulation and measured after 18 hrs by H and E staining based microscopic analysis; format: functional, organism-based; conditions: time 4.0 day
How it was run: (§2)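 Male C57BL/6 mice (20–25 g, SPF) in groups of n = 6 were given 0.9% saline or compound i.p. for 3 days. On day 4, LPS (5 mg/kg) was instilled intratracheally 1 h after dosing, and mice were killed 18 h later. Lungs were fixed in 4% paraformaldehyde, paraffin-embedded, cut at 5 μm, H&E-stained and photographed for pathology.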

Mus musculus [5] = test: Antiinflammatory activity against LPS-induced acute lung injury C57BL/6 mouse model assessed as reduction in protein content in BALF at 10 to 20 mg/kg, ip administered for 3 days and on day 4 treated 1 hr before LPS stimulation and measured after 18 hrs by BCA assay; format: functional, organism-based; conditions: dose 10-20 mg/kg, time 4.0 day
How it was run: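 In male C57BL/6 mice (n = 6/group; i.p. dosing for 3 days; intratracheal LPS 5 mg/kg 1 h after the day-4 dose; killed at 18 h), lungs were lavaged three times with 1 mL cold PBS. BALF was spun at 800 g, 4 °C, for 10 min, and supernatant protein was measured by BCA assay.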

Mus musculus [6] = test: Antiinflammatory activity against LPS-induced acute lung injury C57BL/6 mouse model assessed as reduction in edema of lung tissue at 20 mg/kg, ip administered for 3 days and on day 4 treated 1 hr before LPS stimulation and measured after 18 hrs by H and E staining based microscopic analysis; format: functional, organism-based; conditions: time 4.0 day; how it was run: as §2
Mus musculus [7] = test: In vivo inhibition of MAPK phosphorylation in LPS-induced acute lung injury C57BL/6 mouse model assessed as inhibition of ERK phosphorylation in lungs at 20 mg/kg, ip administered for 3 days and on day 4 treated 1 hr before LPS stimulation and measured after 18 hrs by western blot analysis; format: functional, organism-based; conditions: time 4.0 day
Mus musculus [8] = test: Antiinflammatory activity against LPS-induced acute lung injury C57BL/6 mouse model assessed as improved alveolar structure in lungs at 20 mg/kg, ip administered for 3 days and on day 4 treated 1 hr before LPS stimulation and measured after 18 hrs by H and E staining based microscopic analysis; format: functional, organism-based; conditions: time 4.0 day; how it was run: as §2
Mus musculus [9] = test: Antiinflammatory activity against LPS-induced acute lung injury C57BL/6 mouse model assessed as reduction in total cell count in BALF at 10 to 20 mg/kg, ip administered for 3 days and on day 4 treated 1 hr before LPS stimulation and measured after 18 hrs; format: functional, organism-based; conditions: dose 10-20 mg/kg, time 4.0 day
How it was run: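 BALF was collected 18 h after intratracheal LPS (5 mg/kg) in male C57BL/6 mice (n = 6/group) given i.p. saline or compound for 3 days, with LPS 1 h after the day-4 dose. Lavage was done with 3 × 1 mL cold PBS and centrifuged at 800 g, 4 °C, for 10 min. The pellet was washed and resuspended in 10 mL PBS, and total cells were counted.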

[10] = Antiinflammatory activity in human HBE cells assessed as inhibition of LPS-induced IL-6 production at 5 uM pretreated with compound for 30 mins followed by LPS stimulation and measured after 24 hrs by ELISA relative to control; format: functional; conditions: 24.5 h, time 1470 min; how it was run: as §1
[11] = Antiinflammatory activity in human HBE cells assessed as inhibition of LPS-induced IL-8 production at 5 uM pretreated with compound for 30 mins followed by LPS stimulation and measured after 24 hrs by ELISA relative to control; format: functional; conditions: 24.5 h, time 1470 min; how it was run: as §1
Mus musculus [12] = test: Antiinflammatory activity against LPS-induced acute lung injury C57BL/6 mouse model assessed as reduction in IL-1beta mRNA expression in lungs at 20 mg/kg, ip administered for 3 days and on day 4 treated 1 hr before LPS stimulation and measured after 18 hrs by SYBR green dye based RT-qPCR analysis; format: functional, organism-based; conditions: time 4.0 day
How it was run: (§3)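 Same LPS lung-injury protocol: n = 6 male C57BL/6 mice per group, 3 days of i.p. saline or compound, then intratracheal LPS (5 mg/kg) 1 h after the day-4 dose, and sacrifice at 18 h. Lung RNA was extracted with TRIZOL for real-time quantitative PCR, with mouse GAPDH primers alongside the target primers. Data are mean ± SEM; Student's t-test.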

Mus musculus [13] = test: In vivo inhibition of MAPK phosphorylation in LPS-induced acute lung injury C57BL/6 mouse model assessed as inhibition of p38 phosphorylation in lungs at 20 mg/kg, ip administered for 3 days and on day 4 treated 1 hr before LPS stimulation and measured after 18 hrs by western blot analysis; format: functional, organism-based; conditions: time 4.0 day
Mus musculus [14] = test: Antiinflammatory activity against LPS-induced acute lung injury C57BL/6 mouse model assessed as reduction in iNOS mRNA expression in lungs at 10 to 20 mg/kg, ip administered for 3 days and on day 4 treated 1 hr before LPS stimulation and measured after 18 hrs by SYBR green dye based RT-qPCR analysis; format: functional, organism-based; conditions: dose 10-20 mg/kg, time 4.0 day; how it was run: as §3
Mus musculus [15] = test: Antiinflammatory activity against LPS-induced acute lung injury C57BL/6 mouse model assessed as reduction in TNF-alpha mRNA expression in lungs at 20 mg/kg, ip administered for 3 days and on day 4 treated 1 hr before LPS stimulation and measured after 18 hrs by SYBR green dye based RT-qPCR analysis; format: functional, organism-based; conditions: time 4.0 day; how it was run: as §3
[16] = target: T1, Epidermal growth factor receptor (Homo sapiens, UniProt P00533); test: Inhibition of EGFR phosphorylation in human HBE cells incubated for 24 hrs by western blot analysis; format: cell-based
T1 sequence (P00533 whole entry): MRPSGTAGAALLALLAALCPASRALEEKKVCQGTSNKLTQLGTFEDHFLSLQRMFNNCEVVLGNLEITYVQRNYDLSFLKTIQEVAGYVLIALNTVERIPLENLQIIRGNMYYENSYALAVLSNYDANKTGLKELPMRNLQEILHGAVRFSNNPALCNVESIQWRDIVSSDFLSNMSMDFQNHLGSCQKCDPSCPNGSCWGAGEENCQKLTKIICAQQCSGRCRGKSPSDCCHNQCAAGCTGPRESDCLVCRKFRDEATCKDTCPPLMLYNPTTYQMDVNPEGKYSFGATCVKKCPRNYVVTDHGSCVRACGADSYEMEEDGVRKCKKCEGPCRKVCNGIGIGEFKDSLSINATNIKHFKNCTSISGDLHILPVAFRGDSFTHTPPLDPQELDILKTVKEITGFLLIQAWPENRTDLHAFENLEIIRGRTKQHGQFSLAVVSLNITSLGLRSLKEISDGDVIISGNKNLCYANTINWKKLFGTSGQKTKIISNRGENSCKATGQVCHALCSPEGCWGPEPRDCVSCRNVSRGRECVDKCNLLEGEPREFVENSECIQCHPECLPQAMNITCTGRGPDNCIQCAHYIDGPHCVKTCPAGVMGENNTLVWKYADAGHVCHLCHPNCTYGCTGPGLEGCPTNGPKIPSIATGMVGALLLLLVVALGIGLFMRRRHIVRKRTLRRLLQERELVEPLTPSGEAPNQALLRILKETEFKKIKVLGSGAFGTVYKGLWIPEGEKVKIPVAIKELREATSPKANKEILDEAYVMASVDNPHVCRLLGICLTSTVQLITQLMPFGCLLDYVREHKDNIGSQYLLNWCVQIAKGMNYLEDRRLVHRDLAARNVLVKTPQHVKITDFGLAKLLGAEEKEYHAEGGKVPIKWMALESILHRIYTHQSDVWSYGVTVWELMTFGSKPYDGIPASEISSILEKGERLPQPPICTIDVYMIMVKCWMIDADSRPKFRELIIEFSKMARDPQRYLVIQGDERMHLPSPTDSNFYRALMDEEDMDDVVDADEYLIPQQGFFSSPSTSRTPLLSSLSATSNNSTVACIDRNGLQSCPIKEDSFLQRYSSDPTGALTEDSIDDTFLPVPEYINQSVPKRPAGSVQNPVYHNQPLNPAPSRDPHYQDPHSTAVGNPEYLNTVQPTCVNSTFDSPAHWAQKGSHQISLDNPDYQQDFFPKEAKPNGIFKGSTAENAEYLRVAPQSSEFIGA
How it was run: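 HBE cells were treated with drug for 24 h, washed with cold PBS and lysed on ice for 30 min in buffer with protease and phosphatase inhibitors, then centrifuged at 12000 r/min, 4 °C, for 30 min. Protein was quantified by BCA and separated by SDS-PAGE. Blots were probed overnight at 4 °C with p-EGFR/EGFR antibodies, then secondary antibody (1:2000, 2 h), and detected by chemiluminescence.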

Mus musculus [17] = test: Antiinflammatory activity against LPS-induced acute lung injury C57BL/6 mouse model assessed as reduction in lung edema by measuring reduction in lung wet/dry ratio at 10 to 20 mg/kg, ip administered for 3 days and on day 4 treated 1 hr before LPS stimulation and measured after 18 hrs; format: functional, organism-based; conditions: dose 10-20 mg/kg, time 4.0 day
How it was run: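 Mice (male C57BL/6, n = 6/group) received i.p. saline or compound for 3 days, then intratracheal LPS 5 mg/kg 1 h after the day-4 dose, and were killed 18 h later. Lungs were weighed wet, dried at 60 °C for 48 h to constant weight, and the wet/dry ratio was calculated. Data are mean ± SEM; t-test.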

Mus musculus [18] = test: Antiinflammatory activity against LPS-induced acute lung injury C57BL/6 mouse model assessed as reduction in IL-6 mRNA expression in lungs at 20 mg/kg, ip administered for 3 days and on day 4 treated 1 hr before LPS stimulation and measured after 18 hrs by SYBR green dye based RT-qPCR analysis; format: functional, organism-based; conditions: time 4.0 day; how it was run: as §3
[19] = Cytotoxicity against human HBE cells assessed as cell survival rate at 10 uM by MTT assay relative to control; format: cell-based; conditions: read-out: Survival
How it was run: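 HBE cells in RPMI-1640 with 10% FBS at 37 °C, 5% CO2, seeded at 1 × 10^4 cells per well. Compounds tested at 10 μM. After treatment, MTT (5 mg/mL) for 4 h at 37 °C in the dark, formazan dissolved in DMSO, absorbance read at 490 nm. Data as mean ± SEM.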

Peritoneal macrophage = test: Inhibition of LPS-induced NO production in mouse peritoneal macrophages measured after 24 hrs by Griess assay; format: functional, cell-based
[20] = target: T1, Epidermal growth factor receptor; test: Inhibition of human EGFR using poly(Glu:Tyr)(4:1) as substrate in presence of [gamma33P]ATP by radiometric HotSpot assay

Structure (SMILES) | Activity [1] | Activity (HBE [2]) | Activity (HBE [3]) | inhibition at 5 µM [11] [%] | other results
COc1ccc2c(c1)c(CC(=O)O)c(C)n2C(=O)c1ccc(Cl)cc1 [INDOMETHACIN] | Non-Toxic | Active | Active | – | –
COc1cc(N(C)CCN(C)C)c(NC(=O)CN=[N+]=[N-])cc1Nc1nccc(-c2cn(C)c3ccccc23)n1 | Non-Toxic | Active | Active | – | –
COc1cc(N(C)CCN(C)C)c(N)cc1Nc1nccc(-c2cn(C)c3ccccc23)n1.Cl | Non-Toxic | – | – | 72 | Activity (Mus musculus [4]): Active; Activity (Mus musculus [5]): Active; Activity (Mus musculus [6]): Active; inhibition (Mus musculus [7]): Active; Activity (Mus musculus [8]): Active; Activity (Mus musculus [9]): Active; inhibition at 5 µM [10]: 62%; Activity (Mus musculus [12]): Active; inhibition (Mus musculus [13]): Active; Activity (Mus musculus [14]): Active; Activity (Mus musculus [15]): Active; inhibition [16]: Active; Activity (Mus musculus [17]): Active; Activity (Mus musculus [18]): Active
COc1cc(N(C)CCN(C)C)c([N+](=O)[O-])cc1Nc1nccc(-c2cn(C)c3ccccc23)n1 | – | Active | Active | – | viability at 10 µM [19]: < 70%
CCCCN(CCCC)c1cc(OC)c(Nc2nccc(-c3cn(C)c4ccccc34)n2)cc1N.Cl | Non-Toxic | Active | Active | – | –
COc1cc(N2CCN(C)CC2)c(N)cc1Nc1nccc(-c2cn(C)c3ccccc23)n1 | – | – | – | 65 | inhibition at 5 µM [10]: 62%; viability at 10 µM [19]: < 70%
COc1cc(N2CCCC2)c(N)cc1Nc1nccc(-c2cn(C)c3ccccc23)n1.Cl | Non-Toxic | – | – | 65 | inhibition at 5 µM [10]: 62%; inhibition [16]: Active
CCN(CC)c1cc(OC)c(Nc2nccc(-c3cn(C)c4ccccc34)n2)cc1N.Cl | Non-Toxic | Active | Active | – | –
COc1cc(N2CCOCC2)c(N)cc1Nc1nccc(-c2cn(C)c3ccccc23)n1.Cl | Non-Toxic | Active | Active | – | –
COc1cc(N2CCCCCC2)c(N)cc1Nc1nccc(-c2cn(C)c3ccccc23)n1.Cl | Non-Toxic | Active | Active | – | –
O=C(Nc1cncnc1Oc1cccc(C(F)(F)F)c1)c1ccc(F)cc1 | – | – | – | – | IC50 (Peritoneal macrophage): 20.8 µM; IC50 [20]: 2.98 µM
COc1cc(F)c(N)cc1Nc1nccc(-c2cn(C)c3ccccc23)n1 | Non-Toxic | – | – | 49 | inhibition at 5 µM [10]: 63%; inhibition [16]: Active
COc1cc(N(C)CCN(C)C)c(NC(=O)CCCN=[N+]=[N-])cc1Nc1nccc(-c2cn(C)c3ccccc23)n1 | Non-Toxic | Active | – | 88 | –
COc1cc(N2CCCCC2)c(N)cc1Nc1nccc(-c2cn(C)c3ccccc23)n1.Cl | Non-Toxic | Active | Active | – | –
